GRIN3A LBD mod – binders of NR3A ligand-binding domain, primary screen, biophysical, differential scanning fluorimetry, uHTS | NR3A LBD differential scanning fluorimetry, Tm shift; 0% = protein alone, 100% = glycine-bound protein | Tm shift relative to glycine control, % at 25 µM | 340,000 compounds, 2.5% hits | AID 1259313, 2017;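 active means melting temperature shift of at least 10% of the positive control shift, at one fixed dose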
ZTA DNA inh – ZTA (EBV) inhibition in EBNA-1 counter-screen. P03206. ZTA-DNA binding, fluorescence polarization. inhibition, % at 11 µM. 320,000 compounds, 0.15% hits; in the data active means inhibition above about 33%
Target sequence (P03206 whole entry, looked up): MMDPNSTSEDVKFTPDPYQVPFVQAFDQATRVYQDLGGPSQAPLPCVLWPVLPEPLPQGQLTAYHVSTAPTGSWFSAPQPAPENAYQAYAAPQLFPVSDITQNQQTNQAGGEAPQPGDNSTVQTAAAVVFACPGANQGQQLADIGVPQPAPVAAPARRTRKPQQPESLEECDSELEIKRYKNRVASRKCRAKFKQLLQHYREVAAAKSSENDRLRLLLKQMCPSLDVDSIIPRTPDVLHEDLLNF
FGF22 binding – binders of human FGF22 protein, primary screen, FGF22 synaptogenesis inhibitor project, biophysical, thermal shift, single point. Fibroblast growth factor 22 (Homo sapiens), Q9HCT0. recombinant FGF22 thermal shift, SYPRO orange fluorescence; percent of sucrose octasulfate shift, DMSO zero. activity (Tm shift, normalised), % at 9.99 µM. 340,000 compounds, 1.5% hits;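 active means mean Tm shift, scaled 0 neutral to 100 positive control, at about 1.3% or above, every replicate too, limit read from the data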
Target sequence (Q9HCT0 whole entry, looked up): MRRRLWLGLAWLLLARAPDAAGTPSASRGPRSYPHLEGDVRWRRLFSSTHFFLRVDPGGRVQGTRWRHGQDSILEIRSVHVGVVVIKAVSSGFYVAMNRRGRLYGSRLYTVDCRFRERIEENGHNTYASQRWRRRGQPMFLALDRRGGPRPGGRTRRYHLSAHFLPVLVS
DNA FID counter – compounds displacing fluorescent DNA intercalator, primary screen, artefact control for HCV NS3 helicase inhibitor project, biochemical, FID fluorescence. DNA fluorescent intercalator displacement. inhibition, % at 7.9 µM. 290,000 compounds, 0.17% hits; in the data active means inhibition above about 37%;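 further: 0% = vehicle and 100% = reference compound; higher means more ethidium bromide displaced from hairpin DNA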
HCV NS3 hel inh – inhibitors of HCV NS3 helicase, primary screen, biochemical, Cy5 molecular beacon fluorescence; inhibition, % at 10.9 µM; Hepatitis C virus NS3 helicase; 290,000 compounds, 0.56% hits; NS3 helicase DNA unwinding;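 active means inhibition above the mean of all tested compounds plus 3 SD, set per campaign, cut at about 35% in these data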;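 further: 0% = DMSO wells and 100% = thioflavine S control wells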
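Compound dosing – single dose, 10.9 µM nominal final, DMSO 0.8% final · System – NS3 helicase fragment of HCV · Buffer or medium – MOPS pH 6.5, MgCl2, DTT, Tween20, BSA · Signal – Cy5 beacon fluorescence read at start and 1 h · Also added – annealed dual-labelled DNA beacon duplex, ATP-started · Schedule – 1 h at 25 °C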
EBNA-1 inh – EBNA-1 DNA-binding inhibitors, primary screen, biochemical, fluorescence polarization; inhibition, % at 14.8 µM; 300,000 compounds, 0.34% hits; AID 1950, 2009; in the data active means inhibition above about 28%
* hit, by the source's call; . = no result given. The list is not random: actives were taken first. Their share in the collection is about 3.6%.

SMILES	GRIN3A LBD mod	ZTA DNA inh	FGF22 binding	DNA FID counter	HCV NS3 hel inh	EBNA-1 inh
COC(=O)c1ccc(Cl)cc1NC(=O)/C=C/c1ccc(C)o1	2.7	-4.7	44.2*	-0.7	5.0	0.2
CC(=O)C[C@H]1c2cc(C(F)(F)F)ccc2S(=O)(=O)N1Cc1ccccc1	-0.2	-3.9	0.2	.	.	4.1
O=C1c2[nH]nc(-c3ccccc3)c2C(c2ccccc2)N1c1ccccc1 (stereo unspecified)	.	.	43.5*	.	.	.
CCN(CC)c1ccc2cc(C(N)=O)c(=N)oc2c1	-0.8	-4.0	0.0	-3.6	16.4	2.4
COc1ccc(S(=O)(=O)N(C)C[C@H]2Oc3c(NC(=O)Nc4ccc5c(c4)OCO5)cccc3C(=O)N([C@@H](C)CO)C[C@@H]2C)cc1	.	.	-0.4	.	.	.
O=C(Nc1cccc(Br)c1)c1ccn[nH]1	26.9*	-12.6	.	3.2	-3.6	-6.8
O=C1C=C(N2CCN(c3ccccn3)CC2)C(=O)c2c(O)ccc(O)c21	0.3	.	0.2	.	.	.
COc1cc(OC)cc(C(=O)Nc2ccc(-n3cnnn3)c(C)c2)c1	-1.1	-4.4	0.1	-5.8	-10.3	-3.3
CC1C(=O)N(Cc2cn(CCC3OCCCO3)nn2)CCS(=O)(=O)N1Cc1ccc(-c2ccc(Cl)cc2)cc1 (stereo unspecified)	.	.	44.2*	.	.	.
Cc1cc(=O)[nH]c(SCC(=O)NC(C)C2CC3CCC2C3)c1C#N (stereo unspecified)	0.6	-10.1	43.7*	-14.3	-3.3	9.1
COc1ccc(CNS(=O)(=O)c2ccc(F)c(C(=O)Nc3ccc(OC)cc3)c2)cc1	-22.6	6.6	0.9	-9.5	-3.2	-5.2
Oc1ccc(/C=N/Nc2nc(N3CCCCCC3)nc(N3CCCCCC3)n2)c(O)c1	14.6*	-15.2	0.0	2.1	0.7	-7.2
CCCCNS(=O)(=O)CCNCc1ccc(OC)cc1	0.8	.	0.1	.	.	.
Cc1ccc(N2C(=O)N(CC(=O)c3cc(C)ccc3C)C(=O)C2C)cc1 (stereo unspecified)	12.7*	-7.7	.	-16.0	-10.7	-1.0
COc1cc(C(=O)Nc2ccc3c(c2)Cc2ccccc2-3)cc(OC)c1OC	-1.2	2.5	43.4*	-0.2	3.3	8.8
O=C(O)c1cc(-c2c[nH]c3ccccc23)nc2ccc3ccccc3c12	10.9*	12.9	.	-18.8	11.3	8.1
CNC[C@H]1Oc2cc(-c3ccccc3F)ccc2S(=O)(=O)N([C@H](C)CO)C[C@@H]1C	.	.	-0.1	.	.	.
C[C@H]1CN([C@@H](C)CO)C(=O)c2cccc(NC(=O)Nc3ccccc3)c2O[C@@H]1CN(C)S(=O)(=O)c1ccc(Cl)cc1	.	.	-0.4	.	.	.
COC(=O)C1=C(C)NC(C)=C(C(=O)OC)C1c1ccc(-c2cc(Cl)ccc2Cl)o1	8.2	10.9	.	-2.0	15.3	-7.2
CSc1nnc(Cc2ccc3c(c2)OCO3)o1	2.1	6.2	.	-4.7	2.5	-3.8
Cc1ccc(OCCNC(=O)CCNS(=O)(=O)c2ccc(C)cc2)cc1	-3.2	-6.1	-0.5	.	.	-7.8
CN(CC(=O)Nc1ccc(N2CCOCC2)cc1)C(=O)Cc1ccccc1	1.9	-5.0	0.1	.	.	.
O=C(Cc1cccc2ccccc12)Nc1ccc2c(c1)C(=O)NC2=O	-8.2	-1.1	44.3*	1.0	-14.3	2.4
Fc1ccc(-c2csc3ncnc(N4CCc5ccccc5C4)c23)cc1	10.7*	-10.5	-0.2	-23.7	-14.8	-11.6
Cc1nn(-c2ccccn2)c2c1C(=O)CC(C)(C)C2N=[N+]=[N-] (stereo unspecified)	-1.5	.	42.9*	.	.	.
Cc1noc(C)c1NC(=O)N(C)C[C@@H]1OCc2ccccc2-c2ccccc2C(=O)N([C@@H](C)CO)C[C@H]1C	.	.	0.4	.	.	.
Cc1ccc(S(=O)(=O)N/N=C/c2ccc(OCC(=O)Nc3ccccc3Cl)cc2)cc1	18.0*	8.2	0.0	-10.6	-15.5	13.0
COCC#Cc1ccc2c(c1)O[C@H](CN(C)C(=O)C1CC1)[C@@H](C)CN([C@H](C)CO)S2(=O)=O	.	.	0.0	.	.	.
O=C(O)c1cc(Nc2cc(Cl)c3nonc3c2[N+](=O)[O-])ccc1O	-2.7	-5.3	1.8*	-3.8	19.5	-26.4

Screens deposited in PubChem by several laboratories.
